Experimental data taken from ChEMBL document CHEMBL3526002, “Tissue distribution and identification of radioactivity components at elimination phase after oral administration of [¹⁴C]CS-1036, an α-amylase inhibitor, to rats” (Drug Metab Dispos, 2013).

How the values were obtained:
Parameters in all cases: dose 5 mg/kg, dosed compound name [14C]CS-1036, route oral
Settings in all cases: in vivo
Plasma [1] = assay: Drug uptake in albino F344/DuCrlCrlj rat plasma at 5 mg/kg, po after 8 hrs by liquid scintillation counting; type: ADME, organism-based
Cerebrum [2] = assay: Drug uptake in albino F344/DuCrlCrlj rat cerebrum at 5 mg/kg, po after 8 hrs by liquid scintillation counting; type: ADME, organism-based
Procedure, shortened: (§1)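 Single oral [14C]CS-1036 at 5 mg/kg was given to male rats (159–167 g; n = 3). Cerebrum was collected after aortic bleeding at 1, 4, 8, 24, 72, 168 or 336 h, weighed, and homogenized in 2 volumes of saline. A 0.5 ml aliquot was solubilized in Soluene-350 and counted by LSC with external-standard correction. Results are in ng equivalent/g tissue from specific activity and sample weight.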

Liver [3] = assay: Drug uptake in albino F344/DuCrlCrlj rat liver at 5 mg/kg, po after 8 hrs by liquid scintillation counting; type: ADME, organism-based
Adrenal gland [4] = assay: Drug uptake in albino F344/DuCrlCrlj rat adrenal gland at 5 mg/kg, po after 8 hrs by liquid scintillation counting; type: ADME, organism-based
Large intestine [5] = assay: Drug uptake in albino F344/DuCrlCrlj rat large intestine at 5 mg/kg, po after 8 hrs by liquid scintillation counting; type: ADME, organism-based
Plasma [6] = assay: Drug uptake in albino F344/DuCrlCrlj rat plasma at 5 mg/kg, po after 24 hrs by liquid scintillation counting; type: ADME, organism-based
Spleen [7] = assay: Drug uptake in albino F344/DuCrlCrlj rat spleen assessed as ng equivalent of CS-1036 at 5 mg/kg, po after 1 hr by liquid scintillation counting; type: ADME, organism-based
[8] = Drug uptake in albino F344/DuCrlCrlj rat fat assessed as ng equivalent of CS-1036 at 5 mg/kg, po after 1 hr by liquid scintillation counting; type: ADME, organism-based, Adipose tissue
Procedure, shortened: (§2)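 Male F344/DuCrlCrlj rats (bought at 7 weeks, acclimatized 5–6 days; 159–167 g; n = 3 per time point) received a single oral dose of [14C]CS-1036 at 5 mg/kg. White adipose tissue was collected after abdominal aortic bleeding at 1, 4, 8, 24, 72, 168 or 336 h. Samples were counted by LSC with external-standard efficiency correction. Results were converted to ng equivalents per g from specific activity and sample weight.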

Zone of skin [9] = assay: Drug uptake in albino F344/DuCrlCrlj rat skin assessed as ng equivalent of CS-1036 at 5 mg/kg, po after 1 hr by liquid scintillation counting; type: ADME, organism-based
Plasma [10] = assay: Drug uptake in albino F344/DuCrlCrlj rat plasma assessed as ng equivalent of CS-1036 at 5 mg/kg, po after 4 hrs by liquid scintillation counting; type: ADME, organism-based
Harderian gland [11] = assay: Drug uptake in albino F344/DuCrlCrlj rat harderian gland assessed as ng equivalent of CS-1036 at 5 mg/kg, po after 72 hrs by liquid scintillation counting; type: ADME, organism-based
Adrenal gland [12] = assay: Drug uptake in albino F344/DuCrlCrlj rat adrenal gland assessed as ng equivalent of CS-1036 at 5 mg/kg, po after 72 hrs by liquid scintillation counting; type: ADME, organism-based
[13] = Drug uptake in albino F344/DuCrlCrlj rat testis assessed as ng equivalent of CS-1036 at 5 mg/kg, po after 336 hrs by liquid scintillation counting; type: ADME, organism-based
Heart [14] = assay: Drug uptake in albino F344/DuCrlCrlj rat heart at 5 mg/kg, po after 24 hrs by liquid scintillation counting; type: ADME, organism-based
[15] = Drug uptake in albino F344/DuCrlCrlj rat testis at 5 mg/kg, po after 24 hrs by liquid scintillation counting; type: ADME, organism-based
Large intestine [16] = assay: Drug uptake in albino F344/DuCrlCrlj rat large intestine at 5 mg/kg, po after 24 hrs by liquid scintillation counting; type: ADME, organism-based
Thymus = assay: Drug uptake in albino F344/DuCrlCrlj rat thymus assessed as ng equivalent of CS-1036 at 5 mg/kg, po after 168 hrs by liquid scintillation counting; type: ADME, organism-based
Liver [17] = assay: Drug uptake in albino F344/DuCrlCrlj rat liver assessed as ng equivalent of CS-1036 at 5 mg/kg, po after 168 hrs by liquid scintillation counting; type: ADME, organism-based
Plasma [18] = assay: Drug uptake in albino F344/DuCrlCrlj rat plasma at 5 mg/kg, po after 72 hrs by liquid scintillation counting; type: ADME, organism-based
Stomach = assay: Drug uptake in albino F344/DuCrlCrlj rat stomach at 5 mg/kg, po after 72 hrs by liquid scintillation counting; type: ADME, organism-based
Heart [19] = assay: Drug uptake in albino F344/DuCrlCrlj rat heart assessed as ng equivalent of CS-1036 at 5 mg/kg, po after 8 hrs by liquid scintillation counting; type: ADME, organism-based
Blood [20] = assay: Drug uptake in albino F344/DuCrlCrlj rat blood assessed as ng equivalent of CS-1036 at 5 mg/kg, po after 336 hrs by liquid scintillation counting; type: ADME, organism-based
Procedure, shortened: (§3)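 Male F344/DuCrlCrlj rats (159–167 g; n = 3 per time point) received a single oral dose of [14C]CS-1036 at 5 mg/kg. Blood was taken from the abdominal aorta at 1, 4, 8, 24, 72, 168 and 336 h. Radioactivity was counted by LSC with external-standard efficiency correction. Results were converted to ng equivalent of CS-1036/ml using specific activity and sample volume, and reported as mean + S.D.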

Harderian gland [21] = assay: Drug uptake in albino F344/DuCrlCrlj rat harderian gland at 5 mg/kg, po after 1 hr by liquid scintillation counting; type: ADME, organism-based
Lung = assay: Drug uptake in albino F344/DuCrlCrlj rat lung at 5 mg/kg, po after 1 hr by liquid scintillation counting; type: ADME, organism-based
Spleen [22] = assay: Drug uptake in albino F344/DuCrlCrlj rat spleen at 5 mg/kg, po after 1 hr by liquid scintillation counting; type: ADME, organism-based
Aorta = assay: Drug uptake in albino F344/DuCrlCrlj rat aorta at 5 mg/kg, po after 1 hr by liquid scintillation counting; type: ADME, organism-based
Cerebrum [23] = assay: Drug uptake in albino F344/DuCrlCrlj rat cerebrum assessed as ng equivalent of CS-1036 at 5 mg/kg, po after 24 hrs by liquid scintillation counting; type: ADME, organism-based; procedure, shortened: as §1
Plasma [24] = assay: Drug uptake in albino F344/DuCrlCrlj rat plasma at 5 mg/kg, po after 168 hrs by liquid scintillation counting; type: ADME, organism-based
[25] = Drug uptake in albino F344/DuCrlCrlj rat fat at 5 mg/kg, po after 168 hrs by liquid scintillation counting; type: ADME, organism-based, Adipose tissue; procedure, shortened: as §2
Blood [26] = assay: Drug uptake in albino F344/DuCrlCrlj rat blood at 5 mg/kg, po after 4 hrs by liquid scintillation counting; type: ADME, organism-based; procedure, shortened: as §3
Cerebellum = assay: Drug uptake in albino F344/DuCrlCrlj rat cerebellum at 5 mg/kg, po after 4 hrs by liquid scintillation counting; type: ADME, organism-based
Cerebrum [27] = assay: Drug uptake in albino F344/DuCrlCrlj rat cerebrum at 5 mg/kg, po after 336 hrs by liquid scintillation counting; type: ADME, organism-based; procedure, shortened: as §1
Pancreas = assay: Drug uptake in albino F344/DuCrlCrlj rat pancreas assessed as ng equivalent of CS-1036 at 5 mg/kg, po after 24 hrs by liquid scintillation counting; type: ADME, organism-based
Zone of skin [28] = assay: Drug uptake in albino F344/DuCrlCrlj rat skin assessed as ng equivalent of CS-1036 at 5 mg/kg, po after 24 hrs by liquid scintillation counting; type: ADME, organism-based

Work on `C[C@H]1O[C@@H](O[C@H]2[C@H](O)[C@@H](O)[C@@H](O[14C@H]3[14C@H](O)[14CH2]N[14C@@H]3[14CH2]O)O[C@@H]2CO)[C@H](O)[C@@H](O)[C@@H]1O` yielded a Radiolabel recovery (Plasma [1]) of 27.7 ngequiv/ml, a Radiolabel recovery (Cerebrum [2]) of 9.08 ngequiv/g and a Radiolabel recovery (Liver [3]) of 193 ngequiv/g. The Radiolabel recovery (Adrenal gland [4]) was 66.1 ngequiv/g, the Radiolabel recovery (Large intestine [5]) was 7770 ngequiv/g and the Radiolabel recovery (Plasma [6]) was 46.3 ngequiv/ml. For the same molecule, the Radiolabel recovery (Spleen [7]) was 57.2 ngequiv/g, the Radiolabel recovery [8] was 1.53 ngequiv/g and the Radiolabel recovery (Zone of skin [9]) was 2.2 ngequiv/g. The Radiolabel recovery (Plasma [10]) was 26.7 ngequiv/ml, the Radiolabel recovery (Harderian gland [11]) was 67 ngequiv/g and the Radiolabel recovery (Adrenal gland [12]) was 30.3 ngequiv/g. For the same molecule, the Radiolabel recovery [13] was 2.06 ngequiv/g, the Radiolabel recovery (Heart [14]) was 41.7 ngequiv/g and the Radiolabel recovery [15] was 31.4 ngequiv/g. For the same molecule, the Radiolabel recovery (Large intestine [16]) was 299 ngequiv/g, the Radiolabel recovery (Thymus) was 5.4 ngequiv/g and the Radiolabel recovery (Liver [17]) was 9.1 ngequiv/g. It also gave a Radiolabel recovery (Plasma [18]) of 14.5 ngequiv/ml, a Radiolabel recovery (Stomach) of 49 ngequiv/g and a Radiolabel recovery (Heart [19]) of 8.3 ngequiv/g. It also gave a Radiolabel recovery (Blood [20]) of 0.2 ngequiv/ml, a Radiolabel recovery (Harderian gland [21]) of 30.2 ngequiv/g and a Radiolabel recovery (Lung) of 47.1 ngequiv/g. The Radiolabel recovery (Spleen [22]) was 65.6 ngequiv/g, the Radiolabel recovery (Aorta) was 50.6 ngequiv/g and the Radiolabel recovery (Cerebrum [23]) was 1.5 ngequiv/g. For the same molecule, the Radiolabel recovery (Plasma [24]) was 3.57 ngequiv/ml, the Radiolabel recovery [25] was 130 ngequiv/g and the Radiolabel recovery (Blood [26]) was 44.3 ngequiv/ml. For the same molecule, the Radiolabel recovery (Cerebellum) was 11.2 ngequiv/g, the Radiolabel recovery (Cerebrum [27]) was 4.88 ngequiv/g and the Radiolabel recovery (Pancreas) was 25 ngequiv/g. The Radiolabel recovery (Zone of skin [28]) was 8.2 ngequiv/g.
